From ChEMBL document CHEMBL1152214, “Synthesis and immunostimulatory properties of the phosphorothioate analogues of cdiGMP” (Bioorg Med Chem Lett, 2008) come the findings set out here.

SMILES strings stand for the structures. The source made the active and inactive calls. The calls are words filed in the database; no cut-off is given here.

Common to all, as to assay type: functional, organism-based
For test [1], the species on record is Mus musculus. The test is described as follows: Induction of IL-5 secretion in C57BL/6 mouse. The method in brief: (§1)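 Mice dosed by intranasal instillation and killed after 24 h; bronchoalveolar lavage collected five times with PBS plus 3 mM EDTA; lavage fluid measured for a panel of 21 chemokines and cytokines.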
Test [2] is filed under the species Mus musculus. The test can be described thus: Induction of IL-4 secretion in C57BL/6 mouse. The method in brief: as §1
For test [3], the species on record is Mus musculus. The test can be described thus: Induction of IL-3 secretion in C57BL/6 mouse. In short, it runs like this:
as §1

The species entered for test [4] is Mus musculus. The test can be described thus: Induction of IL-2 secretion in C57BL/6 mouse. The method in brief: as §1
The species entered for test [5] is Mus musculus. The test can be described thus: Induction of IL-1alpha secretion in C57BL/6 mouse. The method in brief:
as §1

For test [6], the species on record is Mus musculus. The test is described as follows: Induction of IL-17 secretion in C57BL/6 mouse. The method in brief: as §1
Test [7] is filed under the species Mus musculus. The test is described as follows: Induction of IL-13 secretion in C57BL/6 mouse. In short, it runs like this:
as §1

The species named for test [8] is Mus musculus. The test can be described thus: Induction of IL-10 secretion in C57BL/6 mouse. In short, it runs like this: as §1
The species named for test [9] is Mus musculus. The test is described as follows: Induction of IFN-gamma secretion in C57BL/6 mouse. The method in brief: as §1
Test [10] is filed under the species Mus musculus. The test can be described thus: Induction of GM-CSF secretion in C57BL/6 mouse. The method in brief: as §1
For test [11], the species on record is Mus musculus. The test can be described thus: Induction of TNFalpha secretion in C57BL/6 mouse. The method in brief: as §1
The species entered for test [12] is Mus musculus. The test can be described thus: Induction of RNATES secretion in C57BL/6 mouse. The method in brief: as §1
The species named for test [13] is Mus musculus. The test is described as follows: Induction of MIP-1beta secretion in C57BL/6 mouse. The method in brief: as §1
The species entered for test [14] is Mus musculus. The test can be described thus: Induction of MCP-1 secretion in C57BL/6 mouse. In short, it runs like this:
as §1

The species named for test [15] is Mus musculus. The test is described as follows: Induction of KC secretion in C57BL/6 mouse. In short, it runs like this: as §1
The species entered for test [16] is Mus musculus. The test can be described thus: Induction of IL-6 secretion in C57BL/6 mouse. In short, it runs like this: as §1
The species named for test [17] is Mus musculus. The test can be described thus: Induction of IL1-beta secretion in C57BL/6 mouse. The method in brief: as §1
Test [18] is filed under the species Mus musculus. The test can be described thus: Induction of IL-12(p40) secretion in C57BL/6 mouse. In short, it runs like this: as §1
The species named for test [19] is Mus musculus. The test is described as follows: Immunostimulatory activity in C57BL/6 mouse assessed as recruitment of inflammatory cells into bronchoalveolar spaces. The settings on record: Lung. In short, it runs like this:
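Compound given to mice by intranasal instillation; animals killed 24 h later and lungs lavaged five times with PBS containing 3 mM EDTA; total and differential inflammatory cell counts determined in the bronchoalveolar lavage.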

Test [20] is filed under the species Mus musculus. The test is described as follows: Induction of IL-9 secretion in C57BL/6 mouse. In short, it runs like this:
as §1

For test [21], the species on record is Mus musculus. The test is described as follows: Induction of VEGF secretion in C57BL/6 mouse. The method in brief:
as §1

Regarding `Nc1nc2ncn([C@@H]3O[C@@H]4COP(=O)(O)O[C@@H]5[C@H](O)[C@@H](n6cnc7nc(N)[nH]c(=O)c76)O[C@H]5COP(=O)(O)O[C@H]4[C@H]3O)c2c(=O)[nH]1`, the outcome in the test filed under Mus musculus [1], in the test listed under Mus musculus [2], in the test listed under Mus musculus [3], in the test filed under Mus musculus [4], in the test listed under Mus musculus [5] and in the test listed under Mus musculus [6] was inactive. The result in the test filed under Mus musculus [7], in the test listed under Mus musculus [8], in the test listed under Mus musculus [9], in the test listed under Mus musculus [10], in the test filed under Mus musculus [20] and in the test listed under Mus musculus [21] was inactive. Also, the Activity entry in the test filed under Mus musculus [11], in the test listed under Mus musculus [12], in the test filed under Mus musculus [13], in the test listed under Mus musculus [14], in the test listed under Mus musculus [15] and in the test filed under Mus musculus [16] was “Dose-dependent effect” throughout. The Activity result in the test filed under Mus musculus [17], in the test filed under Mus musculus [18] and in the test listed under Mus musculus [19] was “Dose-dependent effect” each time.
